Ecoli rRNA inh = selective bacterial rRNA inhibition in E. coli; E. coli WT GFP vs humanized-ribosome RFP mutants, fluorescence, 24 h; hits give low values; DMSO median 0, no signal -100; GFP signal change (wild-type ribosome), % (test concentration not listed); AID 720706; actives 1.6% (n = 350,000);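 active means significant combined selectivity score with lowered wild-type GFP, culture density cut under 30%, mutant RFP and density less affected; inactive means any of these conditions unmet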
SR-BI HDL uptake = inhibitors of mouse SR-BI mediated HDL lipid uptake. Q61009. ldlA[mSR-BI] CHO cells, DiI-HDL uptake fluorescence, 3 h. inhibition, % at 12.5 µM. actives 0.96% (n = 320,000). AID 488896;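 active means mean replicate inhibition of at least 70% and a set share of replicates each scoring 70 or more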;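 further: 0% = median of neutral control wells and 100% = median of positive control wells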
Target sequence (Q61009 whole entry, looked up): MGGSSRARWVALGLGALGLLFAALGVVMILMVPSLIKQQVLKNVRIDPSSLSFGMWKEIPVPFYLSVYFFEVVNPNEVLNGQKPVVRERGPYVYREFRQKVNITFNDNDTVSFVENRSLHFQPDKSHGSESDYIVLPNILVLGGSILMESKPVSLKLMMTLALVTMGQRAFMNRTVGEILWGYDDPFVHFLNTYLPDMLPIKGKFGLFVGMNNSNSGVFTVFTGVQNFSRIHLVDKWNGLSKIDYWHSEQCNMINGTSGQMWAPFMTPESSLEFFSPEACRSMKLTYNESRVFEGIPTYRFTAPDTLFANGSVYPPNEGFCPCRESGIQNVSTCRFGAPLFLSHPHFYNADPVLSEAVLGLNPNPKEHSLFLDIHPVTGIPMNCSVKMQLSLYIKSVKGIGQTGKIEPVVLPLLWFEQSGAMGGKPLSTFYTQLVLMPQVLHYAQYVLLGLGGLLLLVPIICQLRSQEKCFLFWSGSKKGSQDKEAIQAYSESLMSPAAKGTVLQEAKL
Xi reactivation = activators of X-chromosome reactivation in mouse fibroblasts | actives 0.055% (n = 360,000) | XiGFP mouse fibroblasts, % GFP-positive cells imaging, 3 d; cells co-treated with 5-aza-dC sensitizer; scaled so ellipticine positive control = 100% | activation, % at 7.58 µM;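 active means mean normalized replicate activation at least 10% and every replicate at or above 10%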;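 further: 0% = median of on-plate neutral control wells and 100% = ellipticine 6 µM median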
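material = 68-5-11 XiGFP fibroblast line | medium = DMEM plus 5-aza-dC sensitizer | schedule = 3 days compound exposure | benchmarks = positive control ellipticine, 6 µM final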
PvdQ acylase = blocks Pseudomonas aeruginosa PvdQ acylase activity | purified PvdQ acylase, fluorescence plate reader | inhibition, % at 10 µM | actives 0.063% (n = 340,000) | AID 488965; in the data active means inhibition above about 30%, passing the limit was not always enough;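 further: 0% = vehicle neutral wells and 100% = reference inhibitor wells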
SR-BI DiI-HDL act = enhances SR-BI lipid uptake from DiI-HDL. CHO ldlA[mSR-BI] cells, DiI-HDL uptake fluorescence, 3 h; 100 = double the neutral-control signal. actives 0.096% (n = 320,000). activation, % at 12.5 µM. AID 504775;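 active means mean replicate activation of at least 60% and every replicate at or above 60%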;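 further: 0% = median plate neutral-control signal and 100% = twice that signal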
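System: CHO ldlA[mSR-BI] cells / Medium: HEPES-buffered (25 mM, pH 7.4) F12 plus 0.5% BSA / Probe or stimulus: labelled HDL, 10 µg/mL / Doses: single compound concentration, delivered by pin transfer / Schedule: 3 h, 37 °C / Measured by: DiI fluorescence, bottom read / Measure: cell-associated DiI fluorescence as measure of HDL uptake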
dFosB activator = mouse delta FosB homodimer activation; purified delta FosB, TAMRA-CDK5 oligo fluorescence polarization; percent of positive-control signal above neutral wells; actives 0.99% (n = 340,000); activation, % at 25 µM; P13346;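 active means mean activation above about 17%, with every replicate also reaching it, limit read from the data, passing the limit was not always enough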
* hit, by the source's call; ? = inconclusive; / = no result given. Compounds with a hit are over-represented: about 2.6% of the library has one in this group of screens.

SMILES | Ecoli rRNA inh | SR-BI HDL uptake | Xi reactivation | PvdQ acylase | SR-BI DiI-HDL act | dFosB activator
COc1cccc(/C=N/NC(=O)C(C)n2nc(C)c([N+](=O)[O-])c2C)c1O (configuration not stated) | -22* | -15 | 0 | -14 | 15 | 3
CCOC(=O)c1sc2nc(N3CCOCC3)c3c(c2c1N)CCC3 | / | 74* | / | -16 | -74 | -4
COc1cc(-n2nc(C)c3c2OC(N)=C(C#N)C3c2ccccc2)c(Cl)c(Br)c1O (configuration not stated) | / | -8 | / | -5 | 8 | 2
COc1ccc(/C=N/Nc2nc(-c3ccc(Cl)cc3)cc(C(F)(F)F)n2)c(OC)c1 | / | 80* | 0 | -18 | -80 | -2
N#Cc1ccccc1NC(=O)CNc1ccccc1N1CCCCC1 | / | 81* | / | -23 | -81 | -6
N/C(=N\OC(=O)Cc1ccccc1)c1cccnc1 | / | -24 | / | -5 | 24 | 2
COC1=CC(=O)c2nc(Cl)ccc2C1=O | 5 | / | ? | / | / | /
COc1cc(/C=N/NS(=O)(=O)c2ccc(C(C)(C)C)cc2)cc([N+](=O)[O-])c1O | -36* | -15 | 0 | -14 | 15 | -7
COc1ccc(COc2cc(-c3cccc(OC)c3)nc3ccc(NC(=O)c4ccc(N(C)C)cc4)cc23)cc1 | / | 90* | / | 0 | -90 | -4
N/C(=N\OC(=O)c1ccc(Cl)cc1[N+](=O)[O-])c1cccnc1 | -22* | -5 | 0 | -13 | 5 | 5
COc1ccccc1CNC(=O)CN1C(=O)NC(c2ccccc2)(c2ccc(C)c(C)c2)C1=O (configuration not stated) | -3 | 32 | 0 | -6 | -32 | ?
N#C/C(=C\c1c[nH]c2ccccc12)C(=O)NC1CC1 | -10 | -2 | 0 | -9 | 2 | -7
COc1ccc(/C=C\C(=O)NCc2ccc3[nH]c(C)cc3c2)cc1OC | -5 | 38 | 0 | -10 | -38 | 0
COc1ccc([N+](=O)[O-])cc1NC(=O)Cc1ccccc1Cl | / | 27 | 0 | -5 | -27 | 0
COc1ccc(C(=O)CSc2nnc(CNc3ccc(C)cc3C)o2)cc1 | / | 11 | / | -7 | -11 | -1
CC(C)Cn1c(N)c(C(=O)COC(=O)c2ccccc2Cl)c(=O)n(C)c1=O | -35 | 49 | 0 | -15 | -49 | -13
COc1ccc(Cl)cc1/C=C/c1ccc2cccc(O)c2n1 | 1 | 83* | 1 | -2 | -83 | -6
NS(=O)(=O)c1cccc(NC(=O)COC(=O)Cc2ccc(S(=O)(=O)N3CCOCC3)s2)c1 | 18 | -16 | 140* | -3 | 16 | -4
Cc1ccc(-c2cc(C(=O)NCc3ccc4c(c3)OCO4)no2)cc1 | / | -14 | / | -2 | 14 | 4
CN=C(Nc1ccccc1)SC1CC(=O)N(c2cccc(OC)c2)C1=O (configuration not stated) | -5 | 55 | 1 | -1 | -55 | -13
O=C(Nc1ccc(Br)cc1)c1ccc(F)c(S(=O)(=O)N2CCN(c3ccccn3)CC2)c1 | 14 | 51 | 0 | -3 | -51 | 0
O=C(Nc1nnc([C@H]2C[C@H](O)[C@@H](CO)O2)s1)Nc1cccc(Cl)c1Cl | -25* | / | 0 | / | / | /
CC(C)NC(=O)Nc1ccc2c(c1)C(=O)N([C@H](C)CO)C[C@@H](C)[C@H](CN(C)C(=O)Nc1ccccc1)O2 | 2 | / | -1 | / | / | /
O=C(N[C@H](C(=O)N1CCC[C@H]1C(=O)NC1CCCC1)C1CCCCC1)c1ccc(Cl)cc1Cl | -28* | / | 0 | / | / | /
C=CC[n+]1c(/C=C2\C=Cc3cc(C)ccc3N2CC)ccc2ccccc21 | -42 | 80* | 0 | 0 | -80 | 0
SMILES | Ecoli rRNA inh | SR-BI HDL uptake | Xi reactivation | PvdQ acylase | SR-BI DiI-HDL act | dFosB activator
CCC(C)Sc1ccc(-c2nc3cnccn3c2NC2CCCCC2)cc1 (configuration not stated) | 0 | 63 | 0 | -6 | -63 | 0
COc1ccccc1Nc1nc(-c2cccc([N+](=O)[O-])c2)cs1 | -2 | 59 | 0 | 3 | -59 | 0
Cc1ccc(C(=O)OCC(=O)Nc2ccc3[nH]c(=O)[nH]c3c2)o1 | 9 | 1 | 0 | 6 | -1 | 4
O=C1c2ccccc2C(c2nnnn2-c2ccc3c(c2)OCCO3)N1CCc1ccccc1F (configuration not stated) | -34* | / | 0 | / | / | /
Cc1ccc(-c2ccc(C3[C@H]4CNC[C@@H]3N4Cc3nccs3)cc2)cc1 (some centres not stated) | 0 | / | 0 | / | / | /
CC(C)=CCCC(C)CN1CCC(n2nccc2NC(=O)C2CCCC2)CC1 (configuration not stated) | 9 | 8 | 0 | 13 | -8 | -7
CNC(=S)Nc1cc(S(=O)(=O)Nc2cc(Cl)ccc2Cl)ccc1N1CCCC1 | -27* | 9 | 0 | -6 | -9 | -5
CC(=O)Nc1cc(-c2ccc(N)cc2)cn2c(-c3cccc(C(F)(F)F)c3)cnc12 | -1 | / | 0 | / | / | /
CCN(CC)C(=O)COc1ccc2c(-c3ccc(OC)cc3)cc(=O)oc2c1 | -22* | 39 | 0 | -20 | -39 | -18
NC(=O)COc1ccc(C(=O)NCC2(N3CCOCC3)CCCCC2)cc1 | 20 | -13 | 0 | -11 | 13 | -7
O=C1[C@@H]2Cc3c([nH]c4ccccc34)C(c3cccc([N+](=O)[O-])c3)N2C(=O)CN1C1CCN(Cc2ccccc2)CC1 (some centres not stated) | -22 | 62 | 0 | -7 | -62 | 82*
COc1ccc(CN2C(=O)NC3(CCOc4ccccc43)C2=O)cc1F (configuration not stated) | / | -31 | 0 | -4 | 31 | 1
COc1cc2c(cc1NC(=O)C(C)Sc1ccc(C)cc1)oc1ccccc12 (configuration not stated) | 26 | 79* | / | 9 | -79 | -1
COC(=O)c1ccc(-n2nnnc2SC)cc1 | / | -3 | / | -6 | 3 | -4
CN(C)c1ccc(NC(=O)c2sc(SCC(=O)Nc3ccc(Br)cc3)nc2N)cc1 | / | -1 | / | 0 | 1 | 28*
CCO[C@H]1OC(C(=O)N2CCN(Cc3ccccc3)CC2)=C[C@@H](c2ccccc2)[C@@H]1CCCO | -32* | 0 | 0 | -10 | 0 | -2
CCc1cc2ccc(OC)cc2nc1SCC(=O)NNC(=O)c1ccco1 | -36 | 9 | 0 | -2 | -9 | -5
Cc1cccc2sc(NC(=O)c3ccc(Cl)s3)nc12 | -8 | 76* | 0 | 0 | -76 | 1
O=C(N/N=C/c1ccncc1)NC1CCCCC1 | -6 | 1 | 0 | 1 | -1 | -10
